The values that follow come from ChEMBL document CHEMBL4392862, “Antioxidant, anti-tyrosinase and anti-melanogenic effects of (E)-2,3-diphenylacrylic acid derivatives” (Bioorg Med Chem, 2019).

Series [1] in a line: Antioxidant activity assessed as DPPH radical scavenging activity at 1 mM after 30 mins under dark condition relative to untreated control. It is filed as functional. The essentials: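 Test compounds dissolved in DMSO, mixed 1:9 (v/v) with 0.2 mM DPPH in methanol to a tested level of 1 mM. Incubated 30 min in the dark. Absorbance read at 517 nm. Scavenging % = (Ac−As)×100/Ac against untreated control. L-ascorbic acid used as positive control. Triplicate.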

In series [2] the test system is B16-F10. Kind of series: Cytotoxicity against mouse B16F10 cells assessed as reduction in cell viability at 5 to 10 uM incubated for 24 hrs by WST8 assay. As to conditions: b16-f10, 24 h. It counts as cell-based. The method in brief: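 B16F10 cells seeded at 5x10^4 per well in DMEM with 10% FBS and penicillin/streptomycin, 37 °C, 5% CO2, and grown 24 h. Exposed to 0, 5, 10 or 25 µM for 24 h. WST-8 reagent added for 1 h, OD read at 450 nm. Viability expressed as % of untreated cells. Three repeats.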
(In general: Tetrazolium assays rely on reduction of a dye to a coloured formazan, in cell work by metabolically active cells.)

The target in series [3] is T1, Tyrosinase (Mus musculus) (UniProt P11344).
T1 sequence (whole entry): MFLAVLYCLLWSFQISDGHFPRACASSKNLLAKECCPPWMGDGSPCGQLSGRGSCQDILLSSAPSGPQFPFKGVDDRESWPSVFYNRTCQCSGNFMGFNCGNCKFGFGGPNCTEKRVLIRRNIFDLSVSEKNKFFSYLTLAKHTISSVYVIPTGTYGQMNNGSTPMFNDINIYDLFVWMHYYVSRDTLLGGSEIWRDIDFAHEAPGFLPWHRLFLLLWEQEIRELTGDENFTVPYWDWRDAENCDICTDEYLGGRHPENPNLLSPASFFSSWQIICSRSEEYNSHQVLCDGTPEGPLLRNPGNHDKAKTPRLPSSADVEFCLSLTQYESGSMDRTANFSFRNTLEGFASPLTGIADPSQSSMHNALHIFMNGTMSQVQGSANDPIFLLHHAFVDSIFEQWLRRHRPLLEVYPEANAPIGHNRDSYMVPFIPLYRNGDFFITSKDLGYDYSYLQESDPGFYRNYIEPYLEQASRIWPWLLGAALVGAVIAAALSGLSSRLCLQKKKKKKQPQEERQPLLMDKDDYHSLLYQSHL
The experiment in a line: Inhibition of tyrosinase in alpha-MSH-stimulated mouse B16F10 cells incubated for 24 hrs relative to untreated control. The method in brief:
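B16F10 cells seeded at 5x10^4 per well and grown 24 h at 37 °C, 5% CO2. […] Cells PBS-washed, lysed in PMSF/Triton X-100 buffer, frozen at −80 °C, spun 12,000 rpm 4 °C. Supernatant incubated with L-dopa 30 min at 37 °C, OD read at 500 nm. Triplicate.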

The target in series [4] is T1, Tyrosinase (Mus musculus). As to conditions: 400 uM.

Regarding `Cc1cc(/C=C(/C(=O)O)c2ccccc2)ccc1O`, the inhibition (in general, the relative decrease from the control value, in per cent) in series [1] is 78.1%.

On to `O=C(O)/C(=C/c1ccc(O)c(O)c1)c1ccccc1`, for which, in series [1], the inhibition is 83.7%.

Consider `COc1ccc(/C=C(/C(=O)O)c2ccccc2)cc1OC`, for which the inhibition in series [1] was found to be 10.2%.

As for `O=C1O[C@H]([C@@H](O)CO)C(O)=C1O`, the inhibition in series [1] worked out at 84.6%.

`O=C(O)/C(=C/c1ccc(O)cc1)c1ccccc1`: the inhibition in series [1] is 6.04%.

For `COc1cc(/C=C(/C(=O)O)c2ccccc2)ccc1O`, the inhibition in series [1] is 81.6%.

On to `COc1ccc(/C=C(/C(=O)O)c2ccccc2)cc1`, for which, in series [1], the inhibition was 5.68%.

Take `O=C(O)/C(=C/c1ccc(O)cc1O)c1ccccc1`: the Activity result in series [2] is listed as “Non-Toxic”. Also, the inhibition in series [1] was 52.1%; in series [3], “Dose-dependent effect”.

Turning to `O=C(O)/C(=C\c1cc(Br)c(O)c(Br)c1)c1ccccc1`, the inhibition in series [1] came out at 11.6%.

For the compound `O=C(O)/C(=C/c1ccc(O)c(Br)c1)c1ccccc1`, in series [1], the inhibition stood at 19.4%.

With `COc1ccc(/C=C(/C(=O)O)c2ccccc2)cc1O`, the inhibition in series [1] was 24%.

As to `O=C(O)/C(=C/c1cccc(O)c1)c1ccccc1`, the inhibition in series [1] came to 12.4%.

`O=C(O)/C(=C/c1cc(Br)c(O)c(Br)c1)c1ccccc1`: the inhibition in series [1] was 23.9%.

Turning to `OC[C@H]1O[C@@H](Oc2ccc(O)cc2)[C@H](O)[C@@H](O)[C@@H]1O`, the inhibition in series [4] was determined as 42.6%.

In the case of `COc1cc(/C=C(/C(=O)O)c2ccccc2)cc(OC)c1O`, in series [1], the inhibition was determined as 85%.

Take `CCOc1cc(/C=C(/C(=O)O)c2ccccc2)ccc1O`: the inhibition in series [1] came out at 43.6%.

As to `O=C(O)/C(=C/c1ccccc1O)c1ccccc1`, the inhibition in series [1] was determined as 4.43%.
